Assay [1] addresses T1, Histone-lysine N-methyltransferase EHMT1 (Homo sapiens, UniProt Q9H9B1).
T1 sequence (Q9H9B1 whole entry): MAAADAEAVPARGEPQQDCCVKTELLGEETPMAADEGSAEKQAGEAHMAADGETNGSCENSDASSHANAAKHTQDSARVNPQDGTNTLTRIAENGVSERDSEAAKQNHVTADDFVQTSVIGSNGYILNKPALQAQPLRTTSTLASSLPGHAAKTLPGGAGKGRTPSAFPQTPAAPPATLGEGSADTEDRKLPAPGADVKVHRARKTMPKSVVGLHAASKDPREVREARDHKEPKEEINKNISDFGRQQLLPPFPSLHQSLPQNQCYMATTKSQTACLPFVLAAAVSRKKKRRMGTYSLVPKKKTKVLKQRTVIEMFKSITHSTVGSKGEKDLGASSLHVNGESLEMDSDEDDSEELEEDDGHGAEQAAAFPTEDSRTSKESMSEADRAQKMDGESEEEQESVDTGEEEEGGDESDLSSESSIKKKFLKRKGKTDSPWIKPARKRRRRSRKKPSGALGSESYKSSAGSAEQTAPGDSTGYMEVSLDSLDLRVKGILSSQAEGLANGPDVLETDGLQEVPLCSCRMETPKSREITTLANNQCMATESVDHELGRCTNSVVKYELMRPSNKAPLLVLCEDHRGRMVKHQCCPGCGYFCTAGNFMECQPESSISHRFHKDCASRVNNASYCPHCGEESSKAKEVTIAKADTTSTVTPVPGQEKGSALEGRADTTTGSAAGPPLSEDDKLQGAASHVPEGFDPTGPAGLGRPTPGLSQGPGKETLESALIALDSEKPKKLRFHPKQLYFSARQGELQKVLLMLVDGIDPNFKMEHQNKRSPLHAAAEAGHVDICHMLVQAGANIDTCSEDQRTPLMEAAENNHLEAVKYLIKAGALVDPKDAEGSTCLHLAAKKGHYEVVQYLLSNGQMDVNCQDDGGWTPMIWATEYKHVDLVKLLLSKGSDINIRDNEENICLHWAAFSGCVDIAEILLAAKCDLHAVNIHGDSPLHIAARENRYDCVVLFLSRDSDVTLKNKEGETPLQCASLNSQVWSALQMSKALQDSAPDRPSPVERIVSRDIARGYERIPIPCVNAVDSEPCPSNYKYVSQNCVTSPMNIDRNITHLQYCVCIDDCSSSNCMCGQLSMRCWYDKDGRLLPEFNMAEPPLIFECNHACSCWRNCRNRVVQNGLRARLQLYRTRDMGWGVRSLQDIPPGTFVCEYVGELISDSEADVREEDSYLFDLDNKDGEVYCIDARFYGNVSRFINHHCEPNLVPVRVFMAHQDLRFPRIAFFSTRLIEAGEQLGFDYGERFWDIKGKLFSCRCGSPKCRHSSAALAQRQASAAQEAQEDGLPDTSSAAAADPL
The assay is described as follows: Inhibition of human GLP (982 to 1266 residues) using H3 peptide as substrate measured upto 45 mins in presence of SAM cofactor. The gist of the method: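 Contracted scintillation proximity assay following 3H-methyl transfer from SAM (1 μM) to H3 peptide (0.05 μM) by G9a or GLP (5 nM each), with preincubation times of 5, 15 or 45 min; four replicates.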

Assay [2] has as its target Histone-lysine N-methyltransferase EZH1 (Homo sapiens) (UniProt Q92800). Briefly: Inhibition of N-terminal His-tagged full-length recombinant human EZH1 ( 2 to 747 residues) expressed in baculovirus expression system at 1 uM using 3H-SAM as a substrate relative to control. The gist of the method:
(§1)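 Contracted 3H-SAM methyl-transfer scintillation proximity assay against a panel of methyltransferases; compound tested at 1 μM in duplicate; inhibition expressed as percent of control enzyme activity.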

Assay [3] concerns the target Histone-lysine N-methyltransferase SUV39H1 (Homo sapiens) (UniProt O43463). The assay is described as follows: Inhibition of N-terminal fusion protein with C-terminal His-tagged SUV39H1 (44 to 412 residues) (unknown origin) expressed in Escherichia coli at 1 uM using 3H-SAM as a substrate relative to control. The gist of the method: as §1
Assay [4] addresses Histone-lysine N-methyltransferase EHMT1 (Homo sapiens) (UniProt Q9H9B1). The assay is described as follows: Inhibition of human GLP (982 to 1266 residues) assessed as covalent modification by measuring GLP adduct formation by mass spectrometry. To be noted: time <= 120.0 min, TDE = time-dependent effect. The gist of the method:
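Purified G9a or GLP catalytic domain (5 μM) in 50 mM Tris-HCl pH 7.5, 150 mM NaCl incubated with 50 μM compound or DMSO at room temperature (1 h, or 30 and 60 min in time course); intact mass by ESI LC/MS-TOF; adduct % = adduct/(protein + adduct) × 100.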

pIC50: −log10 of the molar value.

The record followed here is ChEMBL document CHEMBL5126600, “Discovery of the First-in-Class G9a/GLP Covalent Inhibitors” (J Med Chem, 2022).

Sequence of Histone-lysine N-methyltransferase SUV39H1 (Homo sapiens) (O43463 whole entry, the tested form may be a part): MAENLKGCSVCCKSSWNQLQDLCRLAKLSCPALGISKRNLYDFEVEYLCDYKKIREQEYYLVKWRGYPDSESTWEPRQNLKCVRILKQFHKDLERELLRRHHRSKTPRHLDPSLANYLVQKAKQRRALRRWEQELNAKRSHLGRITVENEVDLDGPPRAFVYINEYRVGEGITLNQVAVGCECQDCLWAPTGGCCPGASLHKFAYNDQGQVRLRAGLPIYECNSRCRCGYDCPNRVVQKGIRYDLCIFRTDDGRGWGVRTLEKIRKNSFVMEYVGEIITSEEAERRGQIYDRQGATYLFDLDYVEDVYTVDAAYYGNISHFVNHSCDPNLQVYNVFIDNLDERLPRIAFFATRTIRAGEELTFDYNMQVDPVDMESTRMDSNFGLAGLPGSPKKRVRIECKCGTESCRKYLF
Sequence of Histone-lysine N-methyltransferase EZH1 (Homo sapiens) (Q92800 whole entry, the tested form may be a part): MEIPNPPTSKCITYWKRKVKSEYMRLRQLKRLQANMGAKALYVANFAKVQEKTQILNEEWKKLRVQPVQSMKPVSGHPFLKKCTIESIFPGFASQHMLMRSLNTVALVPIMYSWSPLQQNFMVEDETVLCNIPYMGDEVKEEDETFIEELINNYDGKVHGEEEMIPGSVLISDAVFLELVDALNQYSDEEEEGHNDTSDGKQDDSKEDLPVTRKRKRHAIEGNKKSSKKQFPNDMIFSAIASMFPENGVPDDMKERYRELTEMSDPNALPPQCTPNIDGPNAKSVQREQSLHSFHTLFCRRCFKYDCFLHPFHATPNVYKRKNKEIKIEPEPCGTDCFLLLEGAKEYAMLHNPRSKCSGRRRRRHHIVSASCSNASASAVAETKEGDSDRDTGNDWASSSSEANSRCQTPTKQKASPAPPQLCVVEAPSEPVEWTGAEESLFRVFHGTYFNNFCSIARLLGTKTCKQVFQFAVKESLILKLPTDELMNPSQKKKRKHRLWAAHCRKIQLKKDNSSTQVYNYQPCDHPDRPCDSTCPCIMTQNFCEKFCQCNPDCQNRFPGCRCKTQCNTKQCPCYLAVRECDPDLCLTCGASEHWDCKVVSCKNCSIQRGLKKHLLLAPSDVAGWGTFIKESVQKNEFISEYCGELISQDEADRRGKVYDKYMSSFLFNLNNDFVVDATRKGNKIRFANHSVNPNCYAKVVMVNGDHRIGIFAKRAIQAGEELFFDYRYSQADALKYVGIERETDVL

Turning to `C=CC(=O)Nc1cc(NC2CCN(C(C)C)CC2)c2cc(OC)c(OCCCN3CCCC3)cc2n1`, the pIC50 in assay [1] is 6.85. The figures for the inhibition in assay [2], in assay [3] and in assay [4] were less than 50%, less than 50% and “Tde”, respectively.

For orientation: pIC50 means −log10 of the IC50, conventionally taken in molar units. As a reminder, the inhibition is the share of the control response that was lost under treatment.
